Source: ChEMBL document CHEMBL4270638, “Sulfonyl-containing phenyl-pyrrolyl pentane analogues: Novel non-secosteroidal vitamin D receptor modulators with favorable physicochemical properties, pharmacokinetic properties and anti-tumor activity” (Eur J Med Chem, 2018)
Values after ≈ are worked out from the molar mass of the structure shown. Active and inactive are the calls of the source. No cut-off for these calls is given here.

Key:
MCF7 [1] = experiment: Cell cycle arrest in human MCF7 cells expressing scrambled siRNA assessed as accumulation at G2/M phase at 1 uM after 24 hrs by propidium iodide staining based flow cytometry (reference value: 19.6%); type: functional
[2] = Mean residence time in Sprague-Dawley rat at 5 mg/kg, iv by HPLC method; type: ADME, organism-based; details: in vivo
Procedure, shortened: (§1)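 Male Sprague-Dawley rats, 180–220 g, n = 3 per group. Dosed iv at 5 mg/kg or ip at 20 mg/kg in ethanol/EL/saline (1:1:18). Plasma sampled at 0, 0.083, 0.167, 0.25, 0.5, 1, 2, 4, 8, 12 and 24 h and centrifuged 12000 rpm for 10 min. Plasma drug measured by HPLC; parameters by PK modelling; mean ± SD.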

MCF7 [3] = experiment: Cell cycle arrest in human MCF7 cells expressing scrambled siRNA assessed as accumulation at G0/G1 phase at 1 uM after 24 hrs by propidium iodide staining based flow cytometry (reference value: 49.28%); type: functional
MCF7 [4] = experiment: Cell cycle arrest in human MCF7 cells expressing scrambled siRNA assessed as accumulation at S phase at 1 uM after 24 hrs by propidium iodide staining based flow cytometry (reference value: 29.79%); type: functional
Mus musculus = experiment: Hypercalcemic effect in Balb/c nude mouse xenografted with human MCF7 cells assessed as effect on serum calcium level at 10 mg/kg, ip administered three times a week for three weeks starting from day 7 after tumor cell inoculation measured on day 17 during compound dosing (reference value: 0.6 umol/ml); type: ADME, organism-based; details: in vivo
MCF7 [5] = experiment: Antitumor activity against human MCF7 cells xenografted in Balb/c nude mouse assessed as increase in p27 expression at 10 mg/kg, ip administered three times a week for three weeks starting from day 7 after tumor cell inoculation by immunohistochemical analysis; type: functional, organism-based
MCF7 [6] = experiment: Cell cycle arrest in human MCF7 cells expressing VDR siRNA assessed as accumulation at G0/G1 phase at 1 uM after 24 hrs by propidium iodide staining based flow cytometry (reference value: 49.17%); type: functional
[7] = Solubility of the compound in water at pH 7.4 by HPLC method; type: physicochemical
Procedure, shortened: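 Aqueous solubility measured at pH 7.4, with samples quantified by HPLC.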

[8] = Clearance in Sprague-Dawley rat at 20 mg/kg, ip by HPLC method; type: ADME, organism-based; details: in vivo; procedure, shortened: as §1
MCF7 [9] = experiment: Induction of apoptosis in human MCF7 cells assessed as upregulation of p27 expression at 1 uM after 24 hrs by Western blot analysis; type: functional, cell-based
Procedure, shortened: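 MCF-7 cells treated at 1 µM for 24 h. Lysates resolved by 10% SDS-PAGE and transferred to PVDF. Probed with rabbit anti-p21, anti-p27 and anti-Bax antibodies, with mouse anti-β-actin as loading control. HRP-conjugated secondary antibodies; bands detected on an infrared scanner.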

MCF7 [10] = experiment: Induction of apoptosis in human MCF7 cells expressing scrambled siRNA assessed as necrotic cells at 1 uM after 24 hrs by Annexin-V-FITC/propidium iodide staining based flow cytometry (reference value: 0.16%); type: functional
MCF7 [11] = experiment: Induction of apoptosis in human MCF7 cells expressing scrambled siRNA assessed as early apoptotic cells at 1 uM after 24 hrs by Annexin-V-FITC/propidium iodide staining based flow cytometry (reference value: 0.93%); type: functional
[12] = Clearance in Sprague-Dawley rat at 5 mg/kg, iv by HPLC method; type: ADME, organism-based; details: in vivo; procedure, shortened: as §1
[13] = molecular target: T1, Retinoic acid receptor RXR-alpha/Vitamin D3 receptor (Homo sapiens, UniProt P11473+P19793); experiment: Transactivation of recombinant human VDR/RXRalpha expressed in HEK293 cells after 24 hrs by Dual-luciferase reporter gene assay; type: cell-based
T1 sequence (P11473 whole entry): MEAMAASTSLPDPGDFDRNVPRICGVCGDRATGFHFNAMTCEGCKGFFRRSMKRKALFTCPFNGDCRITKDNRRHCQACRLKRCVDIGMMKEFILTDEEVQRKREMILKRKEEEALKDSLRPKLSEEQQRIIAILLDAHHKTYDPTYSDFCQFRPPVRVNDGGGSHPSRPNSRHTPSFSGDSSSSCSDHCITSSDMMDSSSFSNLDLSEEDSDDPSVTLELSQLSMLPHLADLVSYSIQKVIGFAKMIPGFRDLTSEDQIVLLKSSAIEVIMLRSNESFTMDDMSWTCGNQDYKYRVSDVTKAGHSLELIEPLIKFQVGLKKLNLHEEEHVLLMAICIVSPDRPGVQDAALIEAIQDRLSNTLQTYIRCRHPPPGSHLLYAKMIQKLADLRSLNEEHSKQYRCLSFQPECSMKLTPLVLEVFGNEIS
T1 sequence (P19793 whole entry): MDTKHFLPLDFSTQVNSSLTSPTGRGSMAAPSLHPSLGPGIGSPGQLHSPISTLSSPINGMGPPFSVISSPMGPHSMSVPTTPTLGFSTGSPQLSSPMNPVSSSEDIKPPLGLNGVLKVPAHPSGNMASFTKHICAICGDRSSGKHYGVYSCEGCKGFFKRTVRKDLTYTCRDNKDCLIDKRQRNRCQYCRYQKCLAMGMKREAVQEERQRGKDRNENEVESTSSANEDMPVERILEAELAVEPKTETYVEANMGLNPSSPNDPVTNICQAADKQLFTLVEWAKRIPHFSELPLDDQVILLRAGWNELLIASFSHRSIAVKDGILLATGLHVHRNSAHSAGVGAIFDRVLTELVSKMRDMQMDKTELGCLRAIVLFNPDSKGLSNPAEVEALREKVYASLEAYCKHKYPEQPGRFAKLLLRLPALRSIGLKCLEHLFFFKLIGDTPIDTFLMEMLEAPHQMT

MCF7 [14] = experiment: Antitumor activity against human MCF7 cells xenografted in Balb/c nude mouse assessed as increase in Bax expression at 10 mg/kg, ip administered three times a week for three weeks starting from day 7 after tumor cell inoculation by immunohistochemical analysis; type: functional, organism-based
MCF7 [15] = experiment: Cell cycle arrest in human MCF7 cells expressing VDR siRNA assessed as accumulation at S phase at 1 uM after 24 hrs by propidium iodide staining based flow cytometry (reference value: 32%); type: functional
[16] = Half life in Sprague-Dawley rat at 5 mg/kg, iv by HPLC method; type: ADME, organism-based; details: in vivo; procedure, shortened: as §1

MRT [2] [h] | solubility [7] [µg/mL] | CL/F [8] [mL/min] | clearance [12] [mL/min] | EC50 [13] [nM] | half-life [16] [h] | Compound | Activity (MCF7 [1]) [%] | Activity (MCF7 [3]) [%] | Activity (MCF7 [4]) [%] | Activity (Mus musculus) | Activity (MCF7 [5]) | Activity (MCF7 [6]) [%] | Activity (MCF7 [9]) | Activity (MCF7 [10]) [%] | Activity (MCF7 [11]) [%] | Activity (MCF7 [14]) | Activity (MCF7 [15]) [%]
8.08 | 74.6 (≈ 157 µM) | 16.5 | 7 | 6.41 | 4.72 | CCN(CC)CCNC(=O)c1ccc(C(CC)(CC)c2ccc(OCSC)c(C)c2)n1CC | 15.96 | 55.26 | 27.95 | Non-Toxic | Active | 50.3 | Active | 0.34 | 1.31 | Active | 32.42
9.72 | 85.3 (≈ 150 µM) | 27.7 | 11.2 | 38.2 | 6.6 | CCN(CC)CCNC(=O)c1cc(C(CC)(CC)c2ccc(OCS(=O)(=O)c3ccccc3)c(C)c2)cn1CC | 13.22 | 55.96 | 29.66 | Non-Toxic | Active | 50.69 | Active | 0.46 | 1.21 | Active | 26.36
